The text below walks through data of ChEMBL document CHEMBL4321820, “Identification and Optimization of Mechanism-Based Fluoroallylamine Inhibitors of Lysyl Oxidase-like 2/3” (J Med Chem, 2019).

Data set [1] deals with Mus musculus. In words: Antifibrotic activity in CCl4-induced BALB/c mouse model of liver fibrosis assessed as liver fibrosis area at 50 mg/kg, po administered for 6 weeks by picro-sirius red staining based microscopy. Format: functional, organism-based. The gist of the method: (§1)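 Female BALB/c mice given CCl4 i.p. (1 mL/kg of 25% CCl4 in olive oil) twice weekly for 6 weeks; sacrificed 48 h after last dose. Test articles oral, once daily: prophylactic weeks 1-6 or therapeutic weeks 4-6; imatinib control 50 mg/kg daily weeks 1-6. One formalin-fixed liver lobe stained for Picro Sirius Red and α-SMA; fibrotic area as % of total liver area; mean ± SEM, one-way ANOVA with Dunnett's test.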

Data set [2] relates to Mus musculus. In words: Effect on plasma ALT level in CCl4-induced BALB/c mouse model of liver fibrosis at 50 mg/kg, po administered for 6 weeks. To be noted: in vivo, 1008 h. Format: ADME, organism-based. A digest of the protocol:
(§2)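 CCl4 liver fibrosis in female BALB/c mice: CCl4 i.p. (1 mL/kg 25% in olive oil) twice weekly for 6 weeks, sacrifice 48 h after final injection. Oral once-daily dosing weeks 1-6 or weeks 4-6; imatinib 50 mg/kg daily weeks 1-6. ALT and AST measured in plasma.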

The test system of data set [3] is Mus musculus. In words: Effect on plasma AST level in CCl4-induced BALB/c mouse model of liver fibrosis at 50 mg/kg, po administered for 6 weeks. Format: ADME, organism-based. To be noted: in vivo, 1008 h. A digest of the protocol: as §2
Data set [4] relates to Mus musculus. Put plainly: Antifibrotic activity in bleomycin-induced C57BL/6 mouse model of lung fibrosis assessed as reduction in Ashcroft score at 50 mg/kg, ip administered on day 7 to 27 and measured on day 28 by H and E staining based microscopy. Format: functional. The conditions noted are these: C57BL/6, ip. A digest of the protocol:
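Female C57BL/6 mice, 6-8 weeks old, under isoflurane received intranasal bleomycin sulphate 0.05 U/mouse in PBS; controls got PBS. Once-daily i.p. treatment days 7-27, n=12/group; imatinib 50 mg/kg i.p. as comparator. Sacrifice at day 28; lung fibrosis scored by Ashcroft score.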

For data set [5], the system named is Mus musculus. Put plainly: Antifibrotic activity in CCl4-induced BALB/c mouse model of liver fibrosis assessed as reduction in liver fibrosis area at 50 mg/kg, po administered for 6 weeks by alpha-SMA staining based microscopy. In kind it is functional, organism-based. The gist of the method: as §1
Data set [6] has as its target T1, Protein-lysine 6-oxidase (Bos taurus, UniProt P33072).
T1 sequence (P33072 whole entry): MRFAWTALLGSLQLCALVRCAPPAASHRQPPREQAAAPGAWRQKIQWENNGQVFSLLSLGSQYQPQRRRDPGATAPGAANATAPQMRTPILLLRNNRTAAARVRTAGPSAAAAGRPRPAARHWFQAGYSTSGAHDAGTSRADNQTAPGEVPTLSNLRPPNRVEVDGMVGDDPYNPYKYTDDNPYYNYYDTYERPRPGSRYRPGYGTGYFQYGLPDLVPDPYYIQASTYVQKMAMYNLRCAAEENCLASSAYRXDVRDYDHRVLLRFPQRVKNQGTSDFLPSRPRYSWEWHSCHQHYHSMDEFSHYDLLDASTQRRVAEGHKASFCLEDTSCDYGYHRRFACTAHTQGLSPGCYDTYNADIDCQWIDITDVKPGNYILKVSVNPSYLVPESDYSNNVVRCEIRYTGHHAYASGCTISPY
In words: Inhibition of LOX in bovine aorta using putrescine as substrate preincubated with enzyme for 30 mins followed by substrate addition and measured every 2.5 mins for 30 mins by Amplex-Red oxidation assay. In kind it is tissue-based. To be noted: read-out: pIC50 (converted). A digest of the protocol: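 LOX extracted from calf aorta after PBS washing with 4 M urea/50 mM borate pH 8.2, concentrated on 10 kDa filters into 1.2 M urea/borate with protease inhibitors. Preincubated 30 min at 37 °C with compound, then Amplex Red/HRP with 10 mM putrescine; fluorescence read every 2.5 min for 30 min.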

The test system of data set [7] is Mus musculus. In words: Antifibrotic activity in CCl4-induced BALB/c mouse model of liver fibrosis assessed as liver fibrosis area at 2 mg/ml, po administered every 2 day for 6 weeks by picro-sirius red staining based microscopy. Format: functional, organism-based. The gist of the method: (§3)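 Female BALB/c mice given CCl4 i.p. (1 mL/kg of 25% CCl4 in olive oil) twice weekly for 6 weeks, killed 48 h after the last dose. The 2 mg/mL treatment was given in drinking water ad libitum, changed every second day, for 6 weeks (n=15). One liver lobe was formalin-fixed and stained for Picro Sirius Red or α-SMA. Slides were scanned at 20X. Fibrotic area is given as % of total liver area, mean ± SEM. One-way ANOVA with Dunnett's test vs CCl4 + vehicle.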

The test system of data set [8] is Mus musculus. In words: Increase in plasma ALT level in CCl4-induced BALB/c mouse model of liver fibrosis at 2 mg/ml, po administered every 2 day for 6 weeks. To be noted: in vivo. In kind it is ADME, organism-based. The gist of the method:
(§4)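 Female BALB/c mice given CCl4 i.p. (1 mL/kg of 25% CCl4 in olive oil) twice weekly for 6 weeks, killed 48 h after the last dose. The 2 mg/mL treatment was given in drinking water ad libitum, changed every second day, for 6 weeks (n=15). ALT and AST were measured in plasma.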

Data set [9] concerns Mus musculus. In words: Increase in plasma AST level in CCl4-induced BALB/c mouse model of liver fibrosis at 2 mg/ml, po administered every 2 day for 6 weeks. In kind it is ADME, organism-based. To be noted: in vivo. A digest of the protocol: as §4
In data set [10] the test system is Mus musculus. Put plainly: Antifibrotic activity in CCl4-induced BALB/c mouse model of liver fibrosis assessed as reduction in liver fibrosis area at 2 mg/ml, po administered every 2 day for 6 weeks by alpha-SMA staining based microscopy. Format: functional, organism-based. A digest of the protocol: as §3
Data set [11] deals with T2, Lysyl oxidase homolog 2 (Homo sapiens, UniProt Q9Y4K0).
T2 sequence (Q9Y4K0 whole entry): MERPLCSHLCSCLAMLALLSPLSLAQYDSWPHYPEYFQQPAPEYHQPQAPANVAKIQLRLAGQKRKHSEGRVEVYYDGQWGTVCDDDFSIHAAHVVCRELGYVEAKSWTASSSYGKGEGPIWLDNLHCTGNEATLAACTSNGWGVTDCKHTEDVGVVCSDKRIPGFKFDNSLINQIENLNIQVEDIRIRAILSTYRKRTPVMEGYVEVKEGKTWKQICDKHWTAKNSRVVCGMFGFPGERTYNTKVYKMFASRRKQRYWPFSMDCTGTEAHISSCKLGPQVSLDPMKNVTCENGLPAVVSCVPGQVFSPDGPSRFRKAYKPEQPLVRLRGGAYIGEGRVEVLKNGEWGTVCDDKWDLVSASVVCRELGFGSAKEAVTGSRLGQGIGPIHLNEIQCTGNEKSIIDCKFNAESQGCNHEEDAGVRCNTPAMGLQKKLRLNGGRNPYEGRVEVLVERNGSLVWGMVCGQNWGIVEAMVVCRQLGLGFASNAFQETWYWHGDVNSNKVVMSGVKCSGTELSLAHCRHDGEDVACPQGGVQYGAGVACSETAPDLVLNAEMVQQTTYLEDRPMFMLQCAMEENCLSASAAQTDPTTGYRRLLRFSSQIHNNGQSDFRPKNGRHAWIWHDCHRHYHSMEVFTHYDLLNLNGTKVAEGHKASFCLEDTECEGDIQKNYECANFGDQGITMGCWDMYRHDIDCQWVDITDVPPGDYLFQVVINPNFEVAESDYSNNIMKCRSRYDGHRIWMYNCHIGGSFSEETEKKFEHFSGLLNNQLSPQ
Put plainly: Inhibition of recombinant human C-terminal His-tagged […] (1-774 residues) expressed in mouse myeloma cells using putrescine as substrate preincubated with enzyme for 30 mins followed by substrate addition and measured every 2.5 mins for 30 mins by Amplex-Red oxidation assay. The conditions noted are these: read-out: pIC50 (converted). The gist of the method: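 LOXL2 enzyme preincubated with compound for 30 min at 37 °C, then Amplex Red (120 µM) / HRP (1.5 U/mL) mix containing 5 mM putrescine added. Buffer: 1.2 M urea, 50 mM sodium borate, pH 8.2. H2O2 fluorescence (ex 565/em 590) read every 2.5 min for 30 min at 37 °C; BAPN 100 µM as positive control; n≥2.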

The subject of data set [12] is SSAO/plasma amine oxidase. In words: Metabolic stability of the compound in dog plasma assessed as SSAO/plasma amine oxidase-mediated compound oxidation by measuring parent compound remaining after 1 hr. Format: ADME, Canis lupus familiaris. To be noted: read-out: Stability. The gist of the method:
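Compound incubated in dog plasma; percentage of parent compound remaining measured after 1 hour.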

Data set [13] concerns the target T3, Amine oxidase [flavin-containing] B (Homo sapiens, UniProt P27338).
T3 sequence (P27338 whole entry): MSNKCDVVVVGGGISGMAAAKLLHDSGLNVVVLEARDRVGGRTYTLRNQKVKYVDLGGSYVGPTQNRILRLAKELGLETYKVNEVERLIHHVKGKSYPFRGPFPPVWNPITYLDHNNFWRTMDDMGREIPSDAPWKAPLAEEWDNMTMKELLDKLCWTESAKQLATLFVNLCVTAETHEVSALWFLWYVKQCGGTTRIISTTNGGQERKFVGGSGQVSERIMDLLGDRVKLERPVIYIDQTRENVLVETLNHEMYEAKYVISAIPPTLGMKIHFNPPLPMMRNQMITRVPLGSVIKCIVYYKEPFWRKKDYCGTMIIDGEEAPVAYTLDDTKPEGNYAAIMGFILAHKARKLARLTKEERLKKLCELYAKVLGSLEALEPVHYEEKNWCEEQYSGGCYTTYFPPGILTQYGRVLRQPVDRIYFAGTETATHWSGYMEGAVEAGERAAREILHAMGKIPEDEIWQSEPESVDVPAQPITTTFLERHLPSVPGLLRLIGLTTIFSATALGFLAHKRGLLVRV
Put plainly: Inhibition of recombinant human MAOB expressed in baculovirus infected in BTI cells using benzylamine as substrate preincubated with enzyme for 30 mins followed by substrate addition and measured every 2.5 mins for 30 mins by Amplex-Red oxidation assay. To be noted: human, 0.5 h.

Data set [14] addresses T4, Amine oxidase [copper-containing] 3 (Homo sapiens, UniProt Q16853).
T4 sequence (Q16853 whole entry): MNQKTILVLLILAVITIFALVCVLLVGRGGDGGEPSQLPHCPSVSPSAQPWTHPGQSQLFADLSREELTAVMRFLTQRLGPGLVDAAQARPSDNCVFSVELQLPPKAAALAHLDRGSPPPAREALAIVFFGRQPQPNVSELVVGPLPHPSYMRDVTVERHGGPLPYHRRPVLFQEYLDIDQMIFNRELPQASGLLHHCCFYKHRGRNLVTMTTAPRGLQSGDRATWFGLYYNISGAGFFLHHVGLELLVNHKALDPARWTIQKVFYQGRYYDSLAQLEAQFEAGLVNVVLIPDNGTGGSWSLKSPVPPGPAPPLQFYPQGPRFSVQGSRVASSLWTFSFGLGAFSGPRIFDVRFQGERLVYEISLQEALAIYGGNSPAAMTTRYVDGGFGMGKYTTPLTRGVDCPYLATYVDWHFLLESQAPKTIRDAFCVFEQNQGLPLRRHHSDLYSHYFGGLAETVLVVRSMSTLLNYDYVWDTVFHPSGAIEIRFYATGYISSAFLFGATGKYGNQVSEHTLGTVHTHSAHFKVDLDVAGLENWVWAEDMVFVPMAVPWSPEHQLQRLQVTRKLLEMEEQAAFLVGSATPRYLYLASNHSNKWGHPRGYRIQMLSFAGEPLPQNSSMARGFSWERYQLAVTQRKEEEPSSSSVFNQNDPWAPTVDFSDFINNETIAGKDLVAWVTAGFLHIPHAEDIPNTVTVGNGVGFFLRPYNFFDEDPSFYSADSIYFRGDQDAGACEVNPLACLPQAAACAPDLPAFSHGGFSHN
In words: Inhibition of recombinant human SSAO using benzylamine as substrate preincubated with enzyme for 30 mins followed by substrate addition and measured every 2.5 mins for 30 mins by Amplex-Red oxidation assay. The conditions noted are these: read-out: pIC50 (converted).

A short description of data set [15]: Metabolic stability of the compound in dog plasma assessed as SSAO/plasma amine oxidase-mediated compound oxidation preincubated with SSAO/primary amine oxidase inhibitor, semicarbazide followed by incubation with compound and measured after 1 hr. In kind it is ADME, Canis lupus familiaris.
Data set [16] can be described thus: Time during which plasma concentration exceed invitro IC50 for recombinant human LOXL2 in BALB/c mouse administered with (Z)-Ethyl1-(4-Amino-2-fluorobut-2-en-1-yl)-3-(3-(N,N-dimethylsulfamoyl)phenyl)-2-methyl-1H-indole-5-carboxylate Hydrochloride at 20 mg/kg, po administered via gavage by HPLC-MS/MS analysis. In kind it is ADME, organism-based. The conditions noted are these: in vivo.

Active and inactive are the calls of the source. The rule behind the calls is not given here.

Regarding `Cc1ccc(NC(=O)c2ccc(CN3CCN(C)CC3)cc2)cc1Nc1nccc(-c2cccnc2)n1` [IMATINIB], the inhibition entry in data set [1] was “inactive”. For the same compound, the Activity entry in data set [2] and in data set [3] was “Non-Toxic” each time. For the same compound, the inhibition in vivo at 50 mg/kg in [4] fell in the range of 50 to 70%. Also, the inhibition entry in [5] is “Active”.

In the case of `N#CCCN`, in data set [6], the IC50 is 2 µM. For the same compound, the inhibition entry in data set [7] is “inactive”. The Activity entry in data set [8] and in data set [9] was “Toxic” throughout. For the same compound, the inhibition entry in data set [10] is “Active”.

Consider `CN(C)S(=O)(=O)c1ccc(OCc2cn(C/C(F)=C/CN)nn2)c(Cl)c1.Cl`, for which the IC50 in data set [11] is 0.02 µM; in data set [6] it was 0.794 µM; in [14] it was greater than 31.6 µM. In addition, the remaining at 1 h in data set [12] amounted to 0%. Further, in data set [13], the pIC50 entry is recorded as “Not Active”. In addition, the Stability entry in [15] is “Stable”.

Consider `Cc1c(-c2cccc(S(=O)(=O)N(C)C)c2)c2cc(C(=O)O)ccc2n1C/C(F)=C/CN`, for which the “T>IC50” value in [16] was greater than 6 h.
